From ChEMBL document CHEMBL1144557, “The novel C-5 aryl, alkenyl, and alkynyl substituted uracil derivatives of L-ascorbic acid: synthesis, cytostatic, and antiviral activity evaluations” (Bioorg Med Chem, 2007) come the findings set out here.

One may read the IC50 as the midpoint of a concentration-inhibition curve.

The test system of data set [1] is MIA PaCa-2. Kind of data set: Antiproliferative activity against human MiaPaCa2 cells after 72 hrs by MTT assay. The class given is functional, cell-based. The method, boiled down:
(§1)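 Monolayers grown in DMEM with 10% FBS, 2 mM L-glutamine and penicillin/streptomycin at 37 °C, 5% CO2. Seeded at 1 × 10⁴–3 × 10⁴ cells/mL on day 0. Compounds from 0.04 M DMSO stocks added at five 10-fold dilutions (10⁻⁸–10⁻⁴ M final), with matched DMSO controls, for 72 h. MTT added for 4 h, formazan dissolved in DMSO, absorbance read at 570 nm. Percentage growth calculated against time-zero and untreated OD. IC50 is 50% inhibition of proliferation.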

The test system of data set [2] is MCF7. Kind of data set: Antiproliferative activity against human MCF7 cells after 72 hrs by MTT assay. Particulars: MCF7, 72 h. The class given is functional, cell-based. The method, boiled down: as §1
In data set [3] the test system is Human alphaherpesvirus 1. Kind of data set: Antiviral activity against HSV1 TK- KOS ACV -induced cytopathogenicity in HEL cells. The class given is functional. Particulars: Human alphaherpesvirus 1, KOS. (In general: Cytopathic effects are the visible damage that an infection or toxin causes in cultured cells.)
Data set [4] concerns WI-38. Kind of data set: Antiproliferative activity against human WI38 cells after 72 hrs by MTT assay. The class given is functional, cell-based. Particulars: WI-38, 72 h. The method, boiled down: as §1
Background: Formazan colour is commonly taken as a measure of viable cells.

Data set [5] has as its system Vesicular stomatitis virus. Kind of data set: Antiviral activity against in Vesicular stomatitis virus-induced cytopathogenicity in HEL cells. The class given is functional.
Data set [6] relates to Coxsackievirus B4. The experiment in a line: Antiviral activity against Coxsackie virus B4-induced cytopathogenicity in Vero cells. The class given is functional. Particulars: Enterovirus B.
Data set [7] deals with SW-620. The experiment in a line: Antiproliferative activity against human SW620 cells after 72 hrs by MTT assay. The class given is functional, cell-based. Particulars: SW-620, 72 h. The method, boiled down: as §1
A short description of data set [8]: Antiproliferative activity against human Molt4/C8 cells. The class given is functional, cell-based. Particulars: MOLT-4. The method, boiled down:
(§2)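 Suspension cells seeded at 50 × 10³ cells/well with a range of test compound concentrations. Cell number counted with a Coulter counter after 2 days (L1210) or 3 days (Molt4/C8, CEM). IC50 is the concentration that cuts cell growth by 50% versus untreated controls, read from plots of cell number (% of control) against concentration.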

In data set [9] the test system is Vesicular stomatitis virus. Kind of data set: Antiviral activity against in Vesicular stomatitis virus- induced cytopathogenicity in HeLa cells. The class given is functional.
Data set [10] concerns HeLa. Kind of data set: Antiproliferative activity against human HeLa cells after 72 hrs by MTT assay. The class given is functional, cell-based. The method, boiled down:
as §1

Data set [11] deals with Human alphaherpesvirus 2. The experiment in a line: Antiviral activity against HSV2 G-induced cytopathogenicity in HEL cells. The class given is functional. Particulars: Human alphaherpesvirus 2, G.
Data set [12] in a line: Cytotoxicity against HEL cells. The class given is cell-based. Particulars: human. The method, boiled down: (§3)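 Cells seeded at 5 × 10³ cells/well and exposed to medium containing a range of test compound concentrations. After 3 days at 37 °C, cell morphology examined microscopically. Reported as minimum cytotoxic concentration (MCC), the concentration causing a microscopically detectable alteration of normal cell morphology.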

In data set [13] the test system is Human alphaherpesvirus 1. The experiment in a line: Antiviral activity against HSV1 KOS-induced cytopathogenicity in HEL cells. The class given is functional. Particulars: Human alphaherpesvirus 1, KOS.
The subject of data set [14] is HEp-2. Kind of data set: Antiproliferative activity against human Hep2 cells after 72 hrs by MTT assay. The class given is functional, cell-based. Particulars: HEp-2, 72 h. The method, boiled down:
as §1

The test system of data set [15] is CCRF-CEM. The experiment in a line: Antiproliferative activity against human CEM cells. The class given is functional, cell-based. The method, boiled down: as §2
Data set [16] has as its system Sindbis virus. The experiment in a line: Antiviral activity against Sindbis virus-induced cytopathogenicity in Vero cells. The class given is functional.
Data set [17] concerns L1210. The experiment in a line: Antiproliferative activity against mouse L1210 cells. The class given is functional, cell-based. The method, boiled down:
as §2

In data set [18] the test system is Punta Toro virus. The experiment in a line: Antiviral activity against Punta Toro virus-induced cytopathogenicity in Vero cells. The class given is functional.
In data set [19] the test system is Vesicular stomatitis virus. The experiment in a line: Antiviral activity against in Vesicular stomatitis virus-induced cytopathogenicity in E6SM cells. The class given is functional.
Data set [20] in a line: Cytotoxicity against E6SM cells. The class given is cell-based. Particulars: human, read-out: MCC. The method, boiled down: as §3
Data set [21] deals with Human alphaherpesvirus 1. Kind of data set: Antiviral activity against HSV1 KOS-induced cytopathogenicity in E6SM cells. The class given is functional. Particulars: Human alphaherpesvirus 1, KOS.
Data set [22] deals with Human alphaherpesvirus 2. The experiment in a line: Antiviral activity against HSV2 G-induced cytopathogenicity in E6SM cells. Particulars: Human alphaherpesvirus 2, G. The class given is functional.
Data set [23] relates to Human alphaherpesvirus 1. Kind of data set: Antiviral activity against HSV1 TK- KOS ACV-induced cytopathogenicity in E6SM cells. The class given is functional. Particulars: Human alphaherpesvirus 1, KOS.
The mark [24] stands for this setting: Homo sapiens, MIA PaCa-2, 72 h, read-out: IC50.

Values after ≈ are worked out from the molar mass of the structure shown.

For the compound `O=C1O/C(=C\Cn2cc(C#Cc3ccccc3)c(=O)[nH]c2=O)C(O)=C1O`, the IC50 in [1] (setting [24]) was 3 µM; in [2], 1 µM; in data set [4], 1 µM; in data set [7], 4 µM; in data set [8] it was 8.2 µM; in data set [10], 2 µM. For the same compound, the half-maximal inhibitory concentration (IC50) was 3 µM in data set [14], 7.6 µM in data set [15] and 8.1 µM in data set [17]. Also, the MIC is over 4 µM in [3]; 4 µM (≈ 1.41 µg/mL) in data set [5]; over 4 µM in [6]; over 4 µM in data set [9]; 4 µM (≈ 1.41 µg/mL) in [11]; over 4 µM in data set [13]. The MIC in data set [16] and in data set [18] was over 4 µM each time. This compound registered an MCC in [12] of 20 µM.

On to `O=C1O/C(=C\Cn2cc(-c3ccccc3)c(=O)[nH]c2=O)C(OCc2ccccc2)=C1OCc1ccccc1`, for which the MIC in data set [19] is 157 µM (≈ 79.8 µg/mL); in data set [6] it was over 157 µM; in [9], over 157 µM; in data set [21], over 157 µM; in data set [22], over 157 µM; in data set [16] it was over 157 µM. Moreover, the MIC in data set [23] and in [18] was over 157 µM each time. Also, the IC50 turned out to be 18 µM in data set [1] (setting [24]); 18 µM in data set [2]; 28 µM in data set [4]; 21 µM in data set [7]; 159 µM in data set [8]; 25 µM in data set [10]. Also, the IC50 in [14] stood at 22 µM; in data set [15], 122 µM; in data set [17], 142 µM. Moreover, the MCC in data set [20] turned out to be 787 µM.

Consider `C#Cc1cn(C/C=C2\OC(=O)C(O)=C2O)c(=O)[nH]c1=O`, for which the 50% inhibitory concentration (IC50) in data set [1] (setting [24]) turned out to be 13 µM; in data set [2], 13 µM; in data set [4] it was 11 µM; in [7], 17 µM; in [8] it was 37 µM; in data set [10], 13 µM. Besides, the half-maximal inhibitory concentration (IC50) in data set [14] is 12 µM; in [15], 23 µM; in data set [17] it was 15 µM. Further, the MIC in data set [3], in [5], in data set [6], in data set [9], in data set [11] and in data set [13] was over 4 µM throughout. In addition, the MIC is over 4 µM in data set [16] and 4 µM (≈ 1.1 µg/mL) in data set [18]. The MCC in [12] is 20 µM.

Consider `CC#Cc1cn(C/C=C2\OC(=O)C(OCc3ccccc3)=C2OCc2ccccc2)c(=O)[nH]c1=O`, for which the MIC in [19] is over 0.4 µM; in data set [6], 1.6 µM (≈ 0.753 µg/mL); in data set [9] it was 1.6 µM (≈ 0.753 µg/mL); in data set [21], over 0.4 µM; in data set [22], over 0.4 µM; in [16] it was 1.6 µM (≈ 0.753 µg/mL). Further, the MIC in data set [23] is over 0.4 µM; in data set [18] it was over 1.6 µM. Besides, the IC50 in data set [1] (mia paca-2) turned out to be 0.5 µM; in data set [2] it was 0.2 µM; in data set [4], 0.2 µM; in data set [7] it was 0.3 µM; in [8], 0.78 µM; in data set [10], 0.2 µM. Also, the half-maximal inhibitory concentration (IC50) amounted to 0.7 µM in data set [14], 0.77 µM in data set [15] and 0.47 µM in data set [17]. Moreover, in data set [20], the MCC is 2 µM.

For `O=C1O/C(=C\Cn2cc(-c3ccccc3)c(=O)[nH]c2=O)C(O)=C1O`, the IC50 was over 100 µM in data set [1] (setting [24]); over 100 µM in data set [2]; over 100 µM in data set [4]; over 100 µM in [7]; 322 µM in data set [8]; over 100 µM in data set [10]. For the same compound, the results for the IC50 in data set [14], in [15] and in data set [17] were over 100 µM, 282 µM and 354 µM, respectively. For the same compound, the MIC in data set [3], in [5], in [6], in data set [9], in data set [11] and in data set [13] was over 100 µM throughout. Moreover, the MIC in data set [16] and in data set [18] was over 100 µM throughout. Also, the MCC in [12] came out at 100 µM.

For `O=C1O/C(=C\Cn2cc(-c3cccs3)c(=O)[nH]c2=O)C(OCc2ccccc2)=C1OCc1ccccc1`, the MIC in data set [19], in data set [6], in [9], in [21], in data set [22] and in data set [16] was over 156 µM in each case. Moreover, the figures for the MIC in data set [23] and in data set [18] were over 6.4 µM and over 156 µM, respectively. Besides, the IC50 in data set [1] (setting [24]) amounted to 16.5 µM; in data set [2], 17 µM; in data set [4], 19 µM; in data set [7] it was 21 µM; in [8] it was 150 µM; in data set [10] it was 18 µM. The results for the IC50 in data set [14], in [15] and in data set [17] were 18 µM, 117 µM and 142 µM, respectively. In data set [20], the MCC amounted to 780 µM.

Regarding `O=C1O/C(=C\Cn2cc(-c3cccs3)c(=O)[nH]c2=O)C(O)=C1O`, the IC50 in data set [1] (setting [24]) was over 100 µM; in [2], over 100 µM; in [4], over 100 µM; in [7] it was over 100 µM; in data set [8], over 500 µM; in data set [10] it was over 100 µM. Further, the half-inhibitory concentration (IC50) in [14] is over 100 µM; in [15], over 500 µM; in [17], over 500 µM. Besides, the MIC in [3], in data set [5], in [6], in [9], in data set [11] and in data set [13] was over 100 µM in each case. Further, the MIC in data set [16] and in [18] was over 100 µM throughout. In [12], the MCC is 100 µM.

Turning to `O=C1O/C(=C\Cn2cc(C#Cc3ccccc3)c(=O)[nH]c2=O)C(OCc2ccccc2)=C1OCc1ccccc1`, the MIC was over 40 µM in data set [19]; over 200 µM in [6]; over 200 µM in data set [9]; over 40 µM in data set [21]; over 40 µM in [22]; 120 µM (≈ 63.9 µg/mL) in data set [16]. Also, the MIC in data set [23] was over 40 µM; in data set [18], over 200 µM. The IC50 in data set [1] (setting [24]) was over 100 µM; in data set [2], 55 µM; in [4], over 100 µM; in data set [7], over 100 µM; in data set [8], 108 µM; in [10], over 100 µM. In addition, the IC50 in data set [14] is over 100 µM; in data set [15] it was 101 µM; in data set [17] it was 108 µM. In addition, the MCC in data set [20] came out at 200 µM.

For the compound `C=CCc1cn(C/C=C2\OC(=O)C(OCc3ccccc3)=C2OCc2ccccc2)c(=O)[nH]c1=O`, the MIC was over 8 µM in data set [19]; 24 µM (≈ 11.3 µg/mL) in data set [6]; 24 µM (≈ 11.3 µg/mL) in [9]; over 8 µM in data set [21]; over 8 µM in data set [22]; 24 µM (≈ 11.3 µg/mL) in data set [16]. The MIC is over 8 µM in data set [23] and over 40 µM in data set [18]. The IC50 in [1] (setting [24]) stood at 5 µM; in data set [2], 4.7 µM; in [4], 10.4 µM; in data set [7], 2.7 µM; in data set [8], 20 µM; in data set [10] it was 2.9 µM. In addition, the figures for the IC50 in [14], in data set [15] and in data set [17] were 4.7 µM, 20 µM and 20 µM, respectively. Further, the MCC in data set [20] was found to be 40 µM.
